Target: Aldo-keto reductase family 1 member B1 (Rattus norvegicus, UniProt P07943)
Assay: Inhibitory activity against aldose reductase in rat lens
Outline: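 Rat lens enzyme: 100 lenses from frozen rat eyes homogenized in distilled water and centrifuged at 5 °C; the supernatant was brought to 40% ammonium sulfate saturation and the freshly prepared supernatant was used. NADPH loss was read at 340 nm for 3 min.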

IC50	SMILES
21 µM	O=C(O)CNC(=O)c1ccc(NC(=O)Cc2ccccc2)cc1
220 µM	O=C(O)CNC(=O)c1cccc2ccccc12
70 µM	O=C(O)CNC(=O)c1ccc2ccccc2c1
8.2 µM	O=C(O)CN(C(=O)c1ccc(F)cc1)c1ccccc1
0.24 µM	O=C(O)CN(C(=O)c1ccc(NC(=O)c2ccccc2)cc1)c1ccccc1
9.6 µM	O=C(O)CNC(=O)c1ccc(NC(=O)c2ccccc2)cc1
45 µM	O=C(O)CNC(=O)c1ccc(NC(=O)CCc2ccccc2)cc1
12 µM	Nc1ccc(C(=O)N(CC(=O)O)c2ccccc2)cc1
2.8 µM	CN(CC(=O)O)C(=O)c1ccc(NC(=O)c2ccccc2)cc1
49 µM	O=C(O)CNC(=O)c1cccc(NC(=O)c2ccccc2)c1

Further lines, the molecule ahead of its results:

SMILES	IC50
COc1ccc(C(=O)N(CC(=O)O)c2ccccc2)cc1	3.2 µM
CN(CC(=O)O)C(=O)c1ccc(F)cc1	8.8 µM
Cc1ccc(C(=O)N(CC(=O)O)c2ccccc2)cc1	3.7 µM
O=C(O)CN(C(=O)c1ccccc1)c1ccccc1	6.3 µM
O=C(O)CN(C(=O)c1ccc2ccccc2c1)c1ccccc1	19 µM
CN(CC(=O)O)C(=O)c1ccccc1	23 µM
O=C(O)CN(C(=O)c1ccc([N+](=O)[O-])cc1)c1ccccc1	0.56 µM
COc1ccc(C(=O)N(C)CC(=O)O)cc1	6.7 µM
CN(CC(=O)O)C(=O)c1ccc([N+](=O)[O-])cc1	26 µM
CN(CC(=O)O)C(=O)c1cccc2ccccc12	40 µM
O=C(O)CN(C(=O)c1cccc2ccccc12)c1ccccc1	8.5 µM
Cc1ccc(C(=O)N(C)CC(=O)O)cc1	13 µM
CN(CC(=O)O)C(=O)c1ccc(N)cc1	11 µM
CN(CC(=O)O)C(=O)c1ccc2ccccc2c1	19 µM

— ChEMBL document CHEMBL1125579, “Relative structure-inhibition analyses of the N-benzoyl and N-(phenylsulfonyl) amino acid aldose reductase inhibitors” (J Med Chem, 1991)
